Screens as filed in PubChem.
GASC1 inh: inhibitors of GASC-1 (KDM4C) histone demethylase, primary screen, biochemical, single concentration HTS. Lysine-specific demethylase 4C (Homo sapiens), Q9H3R0. GST-KDM4C 2-372, H3K9me3 peptide, LANCE TR-FRET. inhibition, % at 12.5 µM. 96,000 tested, 0.15% active. AID 720574, 2013;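 active = mean replicate inhibition above about 25%, with at least 55% of replicates also reaching it, limit read from the data, passing the limit was not always enough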
Target sequence (Q9H3R0 2-372 limits assumed): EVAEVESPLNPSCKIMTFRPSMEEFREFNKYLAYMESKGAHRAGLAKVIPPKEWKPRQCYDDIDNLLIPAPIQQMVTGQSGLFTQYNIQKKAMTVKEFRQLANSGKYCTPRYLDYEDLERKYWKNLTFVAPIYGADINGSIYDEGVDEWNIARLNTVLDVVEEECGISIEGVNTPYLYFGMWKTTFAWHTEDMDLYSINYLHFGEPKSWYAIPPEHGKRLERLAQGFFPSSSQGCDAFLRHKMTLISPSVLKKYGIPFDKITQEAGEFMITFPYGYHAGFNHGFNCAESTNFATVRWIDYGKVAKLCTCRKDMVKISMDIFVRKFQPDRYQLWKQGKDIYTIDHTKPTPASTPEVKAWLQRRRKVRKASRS
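Material: GST-tagged GASC-1 (JMJD2C) catalytic fragment, aa 2-372 / Quantity: enzyme final amount 10 nM / Medium: HEPES buffer, pH 7.5, plus ascorbate / Doses: one test concentration per compound / Incubation: 30 min reaction, 60 min detection, RT / Measured by: LANCE TR-FRET / Read-out: inhibition from TR-FRET ratio decrease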
Pf Dd2 growth: P. falciparum Dd2 growth inhibitors, primary screen, SYBR Green fluorescence, single dose replicates | 94,000 tested, 2.3% active | 72 h; stronger effect = lower value | activity change, % at 10 µM; in the data active = activity change below about -80%
IDH1 mut inh: inhibitors of IDH1 R132H reductase, primary screen, biochemical, plate reader, single point; Isocitrate dehydrogenase [NADP] cytoplasmic (Homo sapiens), O75874; diaphorase/resazurin fluorescence, 60 min; inhibition, % at 10 µM; 70,000 tested, 0.18% active; AID 624101, 2012; in the data active = inhibition above about 34%
Tcruzi prolif: T. cruzi intracellular proliferation inhibitors, primary screen, cell-based, beta-gal Tulahuen parasites, NIH3T3 host, luminescence. T. cruzi beta-gal in NIH3T3, GalScreen luminescence, 90 h. inhibition, % at 8.34 µM. 77,000 tested, 5.9% active. AID 624255, 2012;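 active = mean inhibition above about 93%, with at least 55% of replicates each passing it, limit read from the data, passing the limit was not always enough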
Hits are given with their value; – = inactive; ? = inconclusive; · = no result shown. Only some compounds are listed: those with a hit (about 5.9% of all), similar ones and a draw of the others.

SMILES | GASC1 inh | Pf Dd2 growth | IDH1 mut inh | Tcruzi prolif
C[C@@H]1CN([C@H](C)CO)C(=O)c2cccc(NC(=O)CCCCCC(=O)Nc3ccccc3N)c2O[C@@H]1CN(C)Cc1ccc(Oc2ccccc2)cc1 | – | -91 | – | ·
C[C@@H]1CCCCO[C@H](CN(C)S(=O)(=O)c2ccc(Cl)cc2)[C@H](C)CN([C@@H](C)CO)C(=O)c2cc(N(C)C)ccc2O1 | – | – | – | –
C[C@@H]1CCCCO[C@@H](CN(C)Cc2ccncc2)[C@H](C)CN([C@@H](C)CO)C(=O)c2cc(NC(=O)Nc3ccc(C(F)(F)F)cc3)ccc2O1 | – | – | – | –
COc1ccc(S(=O)(=O)N(C)C[C@@H]2Oc3cc(-c4cccc(F)c4)ccc3S(=O)(=O)N([C@H](C)CO)C[C@H]2C)cc1 | – | – | – | ·
CCCN(C)C[C@@H]1OCCCC[C@H](C)Oc2ccc(NC(=O)Nc3cccc4ccccc34)cc2C(=O)N([C@H](C)CO)C[C@@H]1C | – | -88.3 | – | ·
CC(C)CC#Cc1ccc2c(c1)O[C@H](CN(C)C(=O)Cc1ccncc1)[C@@H](C)CN([C@@H](C)CO)S2(=O)=O | – | – | – | ?
C[C@@H]1CN([C@H](C)CO)C(=O)c2c(c3ccccc3n2C)-c2ccccc2CO[C@@H]1CN(C)Cc1ccc(Oc2ccccc2)cc1 | – | – | · | ·
CN1c2ccc(-c3cccc(C#N)c3)cc2[C@@H]2[C@@H](CCN2C(=O)CC2CC2)[C@H]1CO | – | – | · | –
O=C(c1ccccn1)N1CC(=O)N2[C@H](C1)[C@@H](c1ccc(C#CCc3ccccc3)cc1)[C@@H]2CO | – | -81.9 | · | ·
C[C@H]1CN([C@@H](C)CO)C(=O)c2ccccc2-c2ccccc2CO[C@H]1CN(C)Cc1ccc(C(F)(F)F)cc1 | – | -92.1 | · | ·
O=C(N/N=C/c1cccc2ccccc12)c1ccccc1O | · | · | – | ·
O=C(C(NS(=O)(=O)c1cccc2nsnc12)c1ccccc1)N1CCc2ccccc21 (configuration not stated) | · | · | – | ·
C[C@H]1CN([C@@H](C)CO)C(=O)c2cc(NC(=O)Cc3cn(C)c4ccccc34)ccc2O[C@@H]1CN(C)S(=O)(=O)c1ccccc1 | · | -84.5 | · | –
N#C[C@H]1[C@H](c2ccc(C#CC3CCCCC3)cc2)[C@@H](CO)N1C(=O)Nc1ccc(F)cc1 | – | -86.1 | · | ·
Cc1onc(-c2ccccc2)c1C(=O)N(CCC#N)CCC#N | · | · | – | ·
C/C=C(/C)C(=O)OC(C)(C)C1Cc2cc3ccc(=O)oc3cc2O1 (configuration not stated) | · | · | – | ·
N#C[C@@H]1[C@@H](c2ccc(-c3ccccc3F)cc2)[C@H](CO)N1C(=O)Cc1ccccc1 | – | – | · | –
CO[C@@H]1CN(C)C(=O)c2cc(NC(=O)Cc3ccccc3)ccc2OC[C@H](C)N(C(=O)c2ccccc2F)C[C@@H]1C | – | -82 | – | –
OC[C@@H]1[C@@H](c2ccc(-c3ccccc3F)cc2)[C@H]2CN(Cc3cncnc3)CCCCN12 | – | – | · | –
COc1ccccc1-c1cccc(-c2nc(C(=O)Nc3nccs3)cc3c2[C@H](CCO)N(C(=O)CC2CC2)C3)c1 | – | -85.6 | · | ·
C[C@@H]1CN([C@@H](C)CO)C(=O)c2cccc(NC(=O)C3CC3)c2O[C@H]1CN(C)Cc1ccc(-c2ccccc2)cc1 | – | -89 | · | –
Cc1ccc(S(=O)(=O)N(C)C[C@@H]2OCCCC[C@@H](C)Oc3ccc(NC(=O)Nc4ccc5c(c4)OCO5)cc3C(=O)N([C@@H](C)CO)C[C@@H]2C)cc1 | – | -83.1 | · | ·
NC(N)=NS(=O)(=O)c1ccc(NC(=O)OC2CCCC2)cc1 | · | · | – | ·
CCn1c(SCC(=O)Nc2ccc(Cl)c(Cl)c2)nnc1-c1cccnc1 | · | · | – | ·
CNC[C@H]1Oc2cc(C#Cc3ccc(F)cc3)ccc2S(=O)(=O)N([C@H](C)CO)C[C@@H]1C | – | – | – | ·
SMILES | GASC1 inh | Pf Dd2 growth | IDH1 mut inh | Tcruzi prolif
CC(C)NC(=O)N1Cc2cc(C(=O)NCC(F)(F)F)nc(-c3cccc(-c4cc5ccccc5o4)c3)c2[C@H]1CCO | – | -85.6 | · | ·
C[C@H]1CN([C@@H](C)CO)C(=O)c2c(c3ccccc3n2C)-c2ccccc2CO[C@@H]1CN(C)C(=O)Cc1ccccc1 | – | -91.1 | · | –
C[C@@H]1CN([C@@H](C)CO)C(=O)c2c(c3ccccc3n2C)-c2ccccc2CO[C@@H]1CN(C)C(=O)[C@H](C)c1ccccc1 | – | -87 | · | ·
C[C@H](CO)N1C[C@H](C)[C@H](CN(C)CC2CC2)Oc2cc(-c3ccccc3)ccc2S1(=O)=O | – | – | – | –
CC(NS(=O)(=O)c1ccc(Cl)cc1)C(=O)Nc1cccc2ccccc12 (configuration not stated) | · | · | – | ·
COc1ccc2c3c(n(C)c2c1)[C@H](CO)N(C(=O)Nc1ccc(F)cc1)CC31CN(C(=O)c2ccc3c(c2)OCO3)C1 | – | -89 | · | ·
CC(C)C#Cc1ccc([C@@H]2[C@@H](CO)N3C(=O)CN(C(=O)C4CCCCC4)C[C@@H]23)cc1 | – | -85.1 | · | ·
C[C@H]1CN([C@@H](C)CO)C(=O)Cc2cc(NC(=O)Nc3ccccc3)ccc2O[C@H]1CN(C)Cc1ccc(Oc2ccccc2)cc1 | – | – | – | –
CCC(=O)N1CC(=O)N2[C@@H](CO)[C@H](c3ccc(C#CCc4ccccc4)cc3)[C@@H]2C1 | – | -84.5 | · | ·
COc1ccc(F)cc1S(=O)(=O)n1cnc2cc(C)c(C)cc21 | · | · | – | ·
C[C@@H]1CN([C@@H](C)CO)C(=O)c2cccc(NC(=O)c3cnccn3)c2O[C@@H]1CN(C)Cc1ccc(Cl)c(Cl)c1 | – | – | · | –
N#CCCn1c(CC(N)=O)nc2ccccc21 | · | · | – | ·
O=C(N/N=C/c1ccccc1C(=O)O)c1ccccn1 | · | · | – | ·
CO[C@H]1CN(C)C(=O)c2cc(NC(=O)c3ccccc3F)ccc2OC[C@H](C)N(C(=O)c2ccccc2F)C[C@H]1C | – | -87 | – | –
C[C@H]1CN([C@@H](C)CO)C(=O)Cc2cc(NC(=O)Nc3ccc(C(F)(F)F)cc3)ccc2O[C@@H]1CN(C)C(=O)Nc1ccc2c(c1)OCO2 | – | -93 | – | ·
COc1ccccc1NC(=O)N1CCCCN2[C@H](C1)[C@@H](c1ccc(-c3cccc(F)c3)cc1)[C@@H]2CO | – | – | · | –
O=C(CSc1nc2ccccc2[nH]1)Nc1cccc(Cl)c1 | · | · | – | ·
C[C@@H]1CCCCO[C@@H](CN(C)C(=O)Nc2cccc3ccccc23)[C@@H](C)CN([C@H](C)CO)C(=O)c2cc(NS(=O)(=O)c3ccc(Cl)cc3)ccc2O1 | – | – | – | –
C[C@@H]1CCCCO[C@H](CN(C)C(=O)Nc2ccc(C(F)(F)F)cc2)[C@@H](C)CN([C@@H](C)CO)C(=O)c2cc(NS(=O)(=O)c3ccc(F)cc3)ccc2O1 | – | -84.1 | – | –
CC1OC(OC2C(CO)OC(OC(=O)[C@]34CCC(C)(C)CC3C3=CCC5[C@@]6(C)CC[C@H](OC7OC(C)C(OC8OCC(O)(COC9OCC(O)C(OC%10OCC(OC%11OCC(O)(CO)C%11O)C(O)C%10O)C9O)C8O)C(O)C7O)C(C)(C)C6CC[C@@]5(C)[C@]3(C)CC4)C(O)C2O)C(O)C(O)C1O (some centres not stated) | · | · | – | ·
